# Reference: ChEMBL document CHEMBL4145474, “Discovery of novel piperonyl derivatives as diapophytoene desaturase inhibitors for the treatment of methicillin-, vancomycin- and linezolid-resistant Staphylococcus aureus infections” (Eur J Med Chem, 2018)
# Calls of active or inactive are those of the source. The calls are words filed in the database; no cut-off is given here.
# How the values were obtained:
# [1] = tested on: Staphylococcus aureus; assay: Inhibition of pigmentation in wild type Staphylococcus aureus Newman after 48 hrs by spectrophotometric method; assay type: functional, organism-based
# Summary of the method: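 S. aureus Newman was grown in TSB 48 h at 37 °C with a concentration series of compound in DMSO, in duplicate. Controls were a DMSO vehicle and a nonpigmented CrtN mutant. Cells were washed twice in 0.01 M PBS and pigment extracted in methanol. A450 was measured and IC50 derived by curve fitting.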
# [2] = tested on: HepG2; assay: Cytotoxicity against human HepG2 cells assessed as reduction in cell viability after 72 hrs by CCK-8 assay; assay type: functional; details: HepG2, 72 h
# Summary of the method: (§1)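 HepG2 or HEK-293T cells were seeded at 5000 per well and grown 24 h at 37 °C, 5% CO₂. Cells were then exposed to compound for 72 h; compound came from DMSO, diluted in medium to final DMSO <0.4%, with a DMSO-matched vehicle control. Viability was read by 10% CCK-8 for 1 h, absorbance 450 nm, in triplicate.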
# [3] = tested on: HEK-293T; assay: Cytotoxicity against HEK293T cells assessed as reduction in cell viability after 72 hrs by CCK-8 assay; assay type: functional; details: Homo sapiens; summary of the method: as §1
# [4] = Solubility of the compound in water by UV analysis; assay type: physicochemical
# [5] = tested on: Staphylococcus aureus; assay: Antibacterial activity against wild type Staphylococcus aureus Newman infected in BALB/c mouse assessed as decrease in bacterial load in mouse liver at 0.4 mg, ip bid administered 4.5 days measured after 90 hrs relative to control; assay type: functional
# [6] = tested on: Staphylococcus aureus; assay: Antibacterial activity against wild type Staphylococcus aureus Newman assessed as bacterial survival at 1 uM after 24 hrs by H2O2 killing assay (reference value: 26.67%); assay type: functional
# [7] = tested on: Staphylococcus aureus; assay: Antibacterial activity against methicillin/linezolid-resistant Staphylococcus aureus NRS271 infected in BALB/c mouse assessed as decrease in bacterial survival in mouse liver at 0.4 mg, ip bid administered 4.5 days measured after 90 hrs; assay type: functional, organism-based
# Summary of the method: (§2)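 6–8-week-old female BALB/c mice (SPF) dosed intraperitoneally twice daily over 4.5 d at 0.1 or 0.4 mg/bid. Pre-treatment started before infection; post-treatment started 6 h after infection. Vancomycin and linezolid controls given as pre-treatment at 0.4 mg/bid. Retro-orbital inoculation: Mu50 1.1 × 10⁹ CFU, NRS271 1.8 × 10⁸ CFU. Kidneys and livers homogenised in PBS/0.01% Triton X-100 and plated on TSA for CFU.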
# [8] = tested on: Staphylococcus aureus; assay: Antibacterial activity against vancomycin-intermediate methicillin-resistant Staphylococcus aureus Mu50 infected in BALB/c mouse assessed as decrease in bacterial survival in mouse liver at 0.4 mg, ip bid administered 4.5 days measured after 90 hrs; assay type: functional, organism-based; summary of the method: as §2
SMILES,IC50 [1] [µM],also measured
CN(C/C=C/c1ccccc1C(F)(F)F)Cc1ccc2c(c1)OCO2,0.0288,–
CN(Cc1ccc2c(c1)OCO2)C[C@@H]1C[C@H]1c1ccc(C(F)(F)F)cc1F,> 1,–
Cc1ccccc1/C=C/CN(C)Cc1ccc2c(c1)OCO2,> 1,–
CN(C/C=C/c1cccs1)Cc1ccc2c(c1)OCO2,> 1,–
CN(C/C=C/c1ccc(Cl)cc1)Cc1ccc2c(c1)OCO2.Cl,0.0042,CC50 [2]: 141 µM; CC50 [3]: 83.8 µM; solubility [4]: 18.7 mg/mL
Cc1cccc(/C=C/CN(C)Cc2ccc3c(c2)OCO3)c1,0.372,–
CN(C/C=C/c1ccc(C#N)cc1)Cc1ccc2c(c1)OCO2,0.0125,–
CN(C/C=C/c1ccc(C(C)(C)C)cc1)Cc1ccc2c(c1)OCO2,0.0052,–
COC(=O)c1ccc(/C=C/CN(C)Cc2ccc3c(c2)OCO3)cc1,0.0079,–
COc1ccccc1/C=C/CN(C)Cc1ccc2c(c1)OCO2,> 1,–
CN(C/C=C/c1ccc(F)cc1)Cc1ccc2c(c1)OCO2,0.0584,–
CN(C/C=C/c1ccc(C(F)(F)F)cc1)Cc1ccc2c(c1)OCO2.Cl,0.0035,CC50 [2]: 69.2 µM; CC50 [3]: 133 µM; solubility [4]: 13.5 mg/mL
COc1ccc(/C=C/CN(C)Cc2ccc3c(c2)OCO3)cc1,0.0091,–
CN(C/C=C/c1ccc(C(F)(F)F)c(F)c1)Cc1ccc2c(c1)OCO2,0.057,–
CN(C/C=C/C1CCCCC1)Cc1ccc2c(c1)OCO2,> 1,–
CN(CC#Cc1ccc(C(F)(F)F)cc1F)Cc1ccc2c(c1)OCO2,0.0179,–
CN(C/C=C/c1ccc(Cl)cc1Cl)Cc1ccc2c(c1)OCO2,0.0176,–
CN(C/C=C/c1cccc(C(F)(F)F)c1)Cc1ccc2c(c1)OCO2,0.523,–
CN(C/C=C/c1cccc(F)c1)Cc1ccc2c(c1)OCO2,0.412,–
CCOc1ccc(/C=C/CN(C)Cc2ccc3c(c2)OCO3)cc1.Cl,0.0042,CC50 [2]: 82.6 µM; CC50 [3]: 122 µM; solubility [4]: 24.2 mg/mL
CN(C/C=C/c1ccccc1F)Cc1ccc2c(c1)OCO2,0.121,–
CN[C@H](CC(C)C)C(=O)N[C@H]1C(=O)N[C@@H](CC(N)=O)C(=O)N[C@H]2C(=O)N[C@H]3C(=O)N[C@H](C(=O)N[C@H](C(=O)O)c4cc(O)cc(O)c4-c4cc3ccc4O)[C@H](O)c3ccc(c(Cl)c3)Oc3cc2cc(c3O[C@@H]2O[C@H](CO)[C@@H](O)[C@H](O)[C@H]2O[C@H]2C[C@](C)(N)[C@H](O)[C@H](C)O2)Oc2ccc(cc2Cl)[C@H]1O [VANCOMYCIN],–,Activity [5]: 2.13 deltalog10CFU
CN(C/C=C/c1ccc2ccccc2c1)Cc1ccc2c(c1)OCO2.Cl,0.004,CC50 [2]: 60.5 µM; CC50 [3]: 48.3 µM; solubility [4]: 4.56 mg/mL

SMILES,IC50 [1] [µM],also measured
COc1ccc(/C=C/CN(C)Cc2ccc3c(c2)OCO3)cc1F,0.112,–
CN(C/C=C/c1cccc2ccccc12)Cc1ccc2c(c1)OCO2,> 1,–
Fc1cc(C(F)(F)F)ccc1/C=C/CNCc1ccc2c(c1)OCO2,> 1,–
CN(C/C=C/c1ccccc1)Cc1ccc2c(c1)OCO2,> 1,–
COc1ccc(/C=C/CN(C)Cc2ccc3c(c2)OCO3)c(F)c1.Cl,0.0038,CC50 [2]: 120 µM; CC50 [3]: 76.8 µM; solubility [4]: 19.2 mg/mL
CN(C/C=C/C1CCCC1)Cc1ccc2c(c1)OCO2,> 1,–
C[C@@H]1[C@H](O)[C@@H](C)/C=C/C=C/C=C/C=C/C=C/C=C/C=C/[C@H](O[C@@H]2O[C@H](C)[C@@H](O)[C@H](N)[C@@H]2O)C[C@@H]2O[C@](O)(C[C@@H](O)C[C@@H](O)[C@H](O)CC[C@@H](O)C[C@@H](O)CC(=O)O[C@H]1C)C[C@H](O)[C@H]2C(=O)O [AMPHOTERICIN B],–,CC50 [2]: 28.6 µM; CC50 [3]: 36.5 µM
CCN(C/C=C/c1ccc(C(F)(F)F)cc1F)Cc1ccc2c(c1)OCO2,> 1,–
CC(C)N(C/C=C/c1ccc(C(F)(F)F)cc1F)Cc1ccc2c(c1)OCO2,> 1,–
CN(C/C=C/c1ccc(-c2ccccc2)cc1)Cc1ccc2c(c1)OCO2.Cl,0.0039,CC50 [2]: 53.6 µM; CC50 [3]: 59.1 µM; solubility [4]: 5.02 mg/mL
CN(CCCc1ccc(C(F)(F)F)cc1F)Cc1ccc2c(c1)OCO2,> 1,–
CN(C/C=C/c1ccc(C(F)F)cc1)Cc1ccc2c(c1)OCO2.Cl,0.0041,CC50 [2]: 138 µM; CC50 [3]: 68 µM; solubility [4]: 9.03 mg/mL
CN(C/C=C/c1ccccc1Cl)Cc1ccc2c(c1)OCO2,> 1,–
CN(C/C=C/c1ccco1)Cc1ccc2c(c1)OCO2,> 1,–
Cc1ccc(/C=C/CN(C)Cc2ccc3c(c2)OCO3)cc1,0.0157,–
COc1cccc(/C=C/CN(C)Cc2ccc3c(c2)OCO3)c1,> 1,–
CN(C/C=C/c1ccc([N+](=O)[O-])cc1)Cc1ccc2c(c1)OCO2,0.0826,–
CC(=O)N[C@@H](CS)C(=O)O [ACETYLCYSTEINE],–,survival at 1 µM [6]: 57.3%
C/C=C/CN(C)Cc1ccc2c(c1)OCO2,> 1,–
CN(C/C=C/c1ccc(Br)cc1)Cc1ccc2c(c1)OCO2.Cl,0.0046,CC50 [2]: 104 µM; CC50 [3]: 68.3 µM; solubility [4]: 17.5 mg/mL
CN(C/C=C/c1cccc(Cl)c1)Cc1ccc2c(c1)OCO2,0.576,–
C/C(=C\c1ccc(C(F)(F)F)cc1F)CN(C)Cc1ccc2c(c1)OCO2,> 1,–
CC(=O)NC[C@H]1CN(c2ccc(N3CCOCC3)c(F)c2)C(=O)O1 [LINEZOLID],–,Activity [7]: Active; Activity [8]: Active; Activity [5]: 1.41 deltalog10CFU
